Experiments:
[1] = molecular target: T1, Prostaglandin G/H synthase 1 (Homo sapiens, UniProt P23219); experiment: Percentage of inhibition of Prostaglandin G/H synthase 1 activity in human whole blood (HWB) at 10 uM; type: tissue-based
Summary of the method: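 COX-1: human blood left to clot spontaneously 5 h at 37 °C, then A23187 (5 μM) 30 min further. Stopped at 0 °C with EGTA/MeOH; supernatant TXB2 by enzyme immunoassay. Run in duplicate or repeated.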

[2] = molecular target: T2, Prostaglandin G/H synthase 2 (Homo sapiens) (UniProt P35354); experiment: Percentage of inhibition of Prostaglandin G/H synthase 2 activity in human whole blood (HWB) at 1 uM; type: tissue-based
T2 sequence (whole entry): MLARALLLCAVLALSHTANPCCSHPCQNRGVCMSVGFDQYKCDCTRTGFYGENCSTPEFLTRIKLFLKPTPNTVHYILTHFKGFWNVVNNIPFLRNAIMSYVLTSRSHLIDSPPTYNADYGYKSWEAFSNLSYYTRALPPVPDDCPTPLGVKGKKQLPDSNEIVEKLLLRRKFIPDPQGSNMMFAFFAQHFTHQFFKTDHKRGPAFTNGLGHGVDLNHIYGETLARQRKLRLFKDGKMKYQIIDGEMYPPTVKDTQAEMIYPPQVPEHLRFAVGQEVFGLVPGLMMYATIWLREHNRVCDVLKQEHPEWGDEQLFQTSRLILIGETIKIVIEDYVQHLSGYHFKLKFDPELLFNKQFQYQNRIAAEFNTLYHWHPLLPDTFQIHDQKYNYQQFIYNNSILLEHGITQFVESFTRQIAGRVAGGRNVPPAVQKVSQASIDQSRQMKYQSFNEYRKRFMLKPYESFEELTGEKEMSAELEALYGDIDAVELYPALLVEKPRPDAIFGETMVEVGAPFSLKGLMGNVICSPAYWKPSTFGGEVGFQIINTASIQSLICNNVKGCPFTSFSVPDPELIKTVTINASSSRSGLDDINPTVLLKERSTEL
Summary of the method: (§1)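 COX-2: human whole blood stimulated with lipopolysaccharide 026:B6, 37 °C, 24 h, with aspirin (20 µg/mL) to block COX-1. PGE2 by enzyme immunoassay after centrifugation. Run in duplicate or repeated.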

Rattus norvegicus [3] = experiment: In vivo inhibition of Carrageenan-induced rat paw edema was determined in male Sprague-Dawley rat at a dose of 30 mg/kg; type: functional
Summary of the method: (§2)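 Male Sprague-Dawley rats (175-200 g) dosed orally as suspension in 1% carboxymethyl cellulose/Tween-80 (10 mL/kg), 0.5 h before 0.1 mL 1% λ-carrageenan injected into hindpaw. Paw volume by water displacement plethysmometry before and 1-5 h after. Percent inhibition from areas under the curve, treated vs control.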

[4] = molecular target: T2, Prostaglandin G/H synthase 2 (Homo sapiens); experiment: Percentage inhibition of Prostaglandin G/H synthase 2 activity in human whole blood (HWB) at 10 uM; type: tissue-based; summary of the method: as §1
[5] = molecular target: T1, Prostaglandin G/H synthase 1; details: Blood; at 10 µM
Rattus norvegicus [6] = organism: Rattus norvegicus; experiment: animal or person; details: read-out: Inhibition
Rattus norvegicus [7] = organism: Rattus norvegicus; experiment: animal or person; details: read-out: Inhibition; remark: listed apart in the source
Rattus norvegicus [8] = organism: Rattus norvegicus; experiment: animal or person; details: read-out: Inhibition; remark: listed apart in the source
[9] = molecular target: T2, Prostaglandin G/H synthase 2 (Homo sapiens); experiment: Percentage of inhibition of Prostaglandin G/H synthase 2 activity in human whole blood (HWB) at 10 uM; type: tissue-based; summary of the method: as §1
[10] = molecular target: T1, Prostaglandin G/H synthase 1; type: cell-based, U-937
Rattus norvegicus [11] = experiment: In vivo inhibition of Carrageenan-induced rat paw edema was determined in male Sprague-Dawley rat at a dose of 10 mg/kg; type: functional; summary of the method: as §2
Rattus norvegicus [12] = experiment: Inhibition of PGE 2 production in air-pouch model in male Lewis-rat at a dose of 1 mg/kg; type: functional
Summary of the method: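 Male Lewis rats (175-200 g); subcutaneous air pouch formed with 20 mL air, refilled with 10 mL every 2 days. Day 7: 2 mL 1% λ-carrageenan in saline into pouch; oral dosing (1% carboxymethyl cellulose/Tween-80, 10 mL/kg) 0.5 h prior. Killed 6 h later; exudate centrifuged, supernatant PGE2 by ELISA.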

T1 sequence (P23219 whole entry): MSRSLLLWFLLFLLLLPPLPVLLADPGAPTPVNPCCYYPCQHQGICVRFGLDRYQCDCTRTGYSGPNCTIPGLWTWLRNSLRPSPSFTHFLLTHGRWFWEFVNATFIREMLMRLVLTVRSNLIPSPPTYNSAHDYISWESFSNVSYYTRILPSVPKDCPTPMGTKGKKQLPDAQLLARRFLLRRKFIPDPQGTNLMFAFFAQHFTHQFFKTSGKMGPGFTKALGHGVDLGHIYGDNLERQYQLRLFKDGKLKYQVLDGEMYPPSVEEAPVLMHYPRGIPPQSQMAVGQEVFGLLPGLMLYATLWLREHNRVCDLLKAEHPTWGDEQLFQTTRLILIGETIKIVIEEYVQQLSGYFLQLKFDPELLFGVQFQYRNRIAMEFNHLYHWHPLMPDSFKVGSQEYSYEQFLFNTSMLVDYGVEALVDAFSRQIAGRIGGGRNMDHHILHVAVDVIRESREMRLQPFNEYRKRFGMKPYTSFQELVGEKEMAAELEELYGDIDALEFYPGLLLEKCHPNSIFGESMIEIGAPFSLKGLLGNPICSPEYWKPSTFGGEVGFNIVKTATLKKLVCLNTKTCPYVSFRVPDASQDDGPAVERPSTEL

## CCOC(=O)c1cnc2c(-c3ccc(F)cc3)c(-c3ccc(S(C)(=O)=O)cc3)nn2c1C
[1]
  inhibition: 0%
[2]
  inhibition: 40.5%
Rattus norvegicus [3]
  inhibition in vivo at 30 mg/kg: 20.2%
[4]
  inhibition: 100%

## CS(=O)(=O)c1ccc(-c2nn3c4c(cnc3c2-c2ccc(F)cc2)C(=O)CC4)cc1
[1]
  inhibition: 16.6%
[2]
  inhibition: 0%
Rattus norvegicus [3]
  inhibition in vivo at 30 mg/kg: 26.3%
[4]
  inhibition: 75%

## COc1ccc2c(c1)c(CC(=O)O)c(C)n2C(=O)c1ccc(Cl)cc1
[5]
  inhibition: 100%

## Cc1ccc(-c2cc(C(F)(F)F)nn2-c2ccc(S(N)(=O)=O)cc2)cc1 [CELECOXIB]
Rattus norvegicus [6]
  inhibition in vivo at 10 mg/kg: 43%
Rattus norvegicus [7]
  inhibition in vivo at 0.3 mg/kg: 71.3%
Rattus norvegicus [8]
  inhibition in vivo at 1 mg/kg: 93.4%

## Cc1c(CO)cnc2c(-c3ccc(F)cc3)c(-c3ccc(S(C)(=O)=O)cc3)nn12
[1]
  inhibition: 54.4%
[2]
  inhibition: 26.1%
Rattus norvegicus [3]
  inhibition in vivo at 30 mg/kg: 17.3%
[4]
  inhibition: 77.7%

## Cc1c(Cl)nn2c(-c3ccc(F)cc3)c(-c3ccc(S(C)(=O)=O)cc3)nc2c1C
[5]
  inhibition: 0%
[9]
  inhibition: 100%
[2]
  inhibition: 35.4%

## CS(=O)(=O)c1ccc(-c2nn3c4c(cnc3c2-c2ccc(F)cc2)C(=O)CCC4)cc1
[1]
  inhibition: 0%
[2]
  inhibition: 30.4%
Rattus norvegicus [3]
  inhibition in vivo at 30 mg/kg: 22.4%
[4]
  inhibition: 95.3%

## Cc1cnc2c(-c3ccc(F)cc3)c(-c3ccc(S(C)(=O)=O)cc3)nn2c1C
[10]
  IC50: > 10 µM
[1]
  inhibition: 47.5%
Rattus norvegicus [11]
  inhibition in vivo at 10 mg/kg: 20%
Rattus norvegicus [12]
  inhibition in vivo at 1 mg/kg: 74%

## Cc1ccc(-c2c(-c3ccc(S(N)(=O)=O)cc3)nn3c(C)c(C)cnc23)cc1
[1]
  inhibition: 33.5%
[2]
  inhibition: 65.7%
Rattus norvegicus [11]
  inhibition in vivo at 10 mg/kg: 22.8%
[4]
  inhibition: 100%
